ChEMBL document CHEMBL2202970, “Nonsteroidal androgen receptor ligands: versatile syntheses and biological data” (2012)
The source made the active and inactive calls. The calls are words filed in the database; no cut-off is given here.

Experiments:
[1] = test system: LNCaP; experiment: Cytotoxicity against human LNCAP cells assessed as growth inhibition at 2 to 20 uM after 144 hrs by SRB assay; assay type: functional, cell-based
Procedure, shortened: (§1)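 LNCaP and AR-overexpressing LNCaP-AR (3–5-fold higher AR) prostate cancer cells were incubated 144 h with scalar concentrations from 0.02 to 20 μM. Sulforhodamine B read-out was used for growth inhibition (IG50) and cytocidal (LC50) values. Results are the average of three independent experiments.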

[2] = target: T1, Androgen receptor (Homo sapiens) (UniProt P10275); experiment: Antagonist activity at human AR expressed in COS7 cells receptor assessed as inhibition of R1881-induced transcriptional activation at 10 uM by ARE-luciferase reporter gene assay; assay type: functional, cell-based; conditions: COS-7
T1 sequence (whole entry): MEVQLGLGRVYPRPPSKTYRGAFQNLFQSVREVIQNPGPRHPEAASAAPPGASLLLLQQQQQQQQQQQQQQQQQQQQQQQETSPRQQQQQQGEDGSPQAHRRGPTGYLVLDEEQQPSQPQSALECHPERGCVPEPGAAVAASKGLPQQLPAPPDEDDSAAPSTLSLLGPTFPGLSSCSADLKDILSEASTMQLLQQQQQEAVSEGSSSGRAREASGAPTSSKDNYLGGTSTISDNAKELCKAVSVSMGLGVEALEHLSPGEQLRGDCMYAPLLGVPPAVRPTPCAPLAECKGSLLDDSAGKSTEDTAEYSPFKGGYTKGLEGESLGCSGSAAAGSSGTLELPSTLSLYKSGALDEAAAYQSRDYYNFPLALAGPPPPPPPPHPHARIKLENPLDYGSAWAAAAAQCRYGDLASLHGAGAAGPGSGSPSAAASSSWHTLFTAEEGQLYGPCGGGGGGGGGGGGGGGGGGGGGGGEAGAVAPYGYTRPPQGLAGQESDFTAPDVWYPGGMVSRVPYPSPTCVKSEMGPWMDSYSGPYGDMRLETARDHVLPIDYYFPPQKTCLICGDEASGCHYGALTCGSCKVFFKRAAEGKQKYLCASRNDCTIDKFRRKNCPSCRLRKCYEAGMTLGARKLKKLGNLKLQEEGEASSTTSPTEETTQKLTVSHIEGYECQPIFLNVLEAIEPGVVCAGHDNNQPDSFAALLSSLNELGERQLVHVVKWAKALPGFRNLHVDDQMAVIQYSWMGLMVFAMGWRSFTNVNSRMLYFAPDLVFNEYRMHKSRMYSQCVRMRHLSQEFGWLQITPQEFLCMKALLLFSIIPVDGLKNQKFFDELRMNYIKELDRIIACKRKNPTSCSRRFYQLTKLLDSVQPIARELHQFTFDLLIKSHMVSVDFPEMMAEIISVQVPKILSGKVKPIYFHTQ
Procedure, shortened: (§2)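 AR-negative Cos-7 cells plated subconfluent (60–70%) in phenol red-free DMEM with 5% charcoal-stripped serum for 48 h, then cotransfected with 0.3 μg 3416-pTK-TATA-Luc and 1.5 μg pSG5-hAR or empty pSG5. After 24 h, stimulated 24 h with 10 nM R1881 plus compounds. Lysate luciferase as fold induction; hAR checked by Western blot; three experiments.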

[3] = test system: LNCaP-AR; experiment: Cytotoxicity against human LNCaP-AR cells assessed as growth inhibition at 2 to 20 uM after 144 hrs by SRB assay relative to control; assay type: functional, cell-based; procedure, shortened: as §1
[4] = Cytocidal activity in human LNCaP-AR cells after 144 hrs by SRB assay; assay type: functional; conditions: read-out: LC50 (the source's name); procedure, shortened: as §1
[5] = Induction of apoptosis in human LNCaP-AR cells at 20 uM after 144 hrs by propidium iodide staining based flow cytometry analysis; assay type: functional
[6] = test system: LNCaP; experiment: Induction of apoptosis in human LNCAP cells at 20 uM after 144 hrs by […]; assay type: functional
[7] = target: T1, Androgen receptor (Homo sapiens); experiment: Antagonist activity at AR receptor in human LNCAP cells assessed as inhibition of R1881-induced transcriptional activation at 10 nM to 10 uM by ARE-uciferase reporter gene assay; assay type: functional, cell-based
Procedure, shortened: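 LNCaP cells at 60–70% confluence, plated in phenol red-free DMEM with 5% charcoal-stripped serum, then transfected after 48 h with 0.3 μg 3416-pTK-TATA-Luc reporter. 24 h later, stimulated for 24 h with 10 nM R1881 with or without test compound (10 nM–10 μM). Luciferase activity in lysates was expressed as fold induction. Three independent experiments were averaged.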

[8] = test system: LNCaP; experiment: Cytocidal activity in against human LNCAP cells after 144 hrs by SRB assay; assay type: functional; conditions: read-out: LC50 (the source's name); procedure, shortened: as §1
[9] = target: T1, Androgen receptor (Homo sapiens); experiment: Agonist activity at AR receptor in human LNCAP cells at 10 nM to 10 uM by ARE-luciferase reporter gene assay; assay type: functional, cell-based
Procedure, shortened: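 Androgen-responsive LNCaP cells plated subconfluent (60–70%) in phenol red-free DMEM with 5% charcoal-stripped serum for 48 h, then transfected with 0.3 μg 3416-pTK-TATA-Luc ARE reporter. After 24 h, cells were exposed for 24 h to compounds (10 nM to 10 μM) without or with 10 nM R1881. Lysate luciferase expressed as fold induction; three independent experiments.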

[10] = target: T1, Androgen receptor (Homo sapiens); experiment: Antagonist activity at human AR expressed in COS7 cells receptor assessed as inhibition of androgen-induced transcriptional activation at 10 nM to 10 uM by ARE-luciferase reporter gene assay; assay type: functional, cell-based; conditions: COS-7; procedure, shortened: as §2
[11] = Growth inhibition in human LNCaP-AR cells after 144 hrs by SRB assay; assay type: functional; procedure, shortened: as §1

With `Cc1ccc(S(=O)(=O)N[C@@](C)(CS(=O)(=O)c2ccc(F)cc2)C(=O)Nc2ccc(C#N)c(C(F)(F)F)c2)cc1` the “growth inhibition (GI)” value [1] was “Active”.
With `Cc1ccc(S(=O)(=O)N[C@](C)(CS(=O)(=O)c2ccc(F)cc2)C(=O)Nc2ccc(C#N)c(C(F)(F)F)c2)cc1` the inhibition [2] was “Active”, the “growth inhibition (GI)” value [3] was “Active” and the CC50 [4] was 18.3 µM. The Activity [5] was 91.6%, the “growth inhibition (GI)” value [1] was “Active” and the Activity [6] was 80.5%. For the same molecule, the inhibition [7] was “Active”, the CC50 [8] was 18.3 µM and the Activity [9] was “inactive”.
With `CC(C)(C)S(=O)(=O)N[C@@](C)(CS(=O)(=O)c1ccc(F)cc1)C(=O)Nc1ccc(C#N)c(C(F)(F)F)c1` the “growth inhibition (GI)” value [1] was “Active”.
In the case of `C[C@]1(CS(=O)(=O)c2ccc(F)cc2)NC(=O)N(c2ccc(C#N)c(C(F)(F)F)c2)C1=O`, the “growth inhibition (GI)” value [1] is reported as “Active”.
In the case of `C[C@](N)(COc1ccc(C#N)cc1)C(=O)Nc1ccc(C#N)c(C(F)(F)F)c1`, the inhibition [2] is reported as “inactive” and the Activity [10] is reported as “Active”.
In the case of `C[C@]1(CS(=O)(=O)c2ccc(F)cc2)NC(=S)N(c2ccc(C#N)c(C(F)(F)F)c2)C1=O`, the “growth inhibition (GI)” value [1] is reported as “Active”.
With `C[C@@](N)(CS(=O)(=O)c1ccc(F)cc1)C(=O)Nc1ccc(C#N)c(C(F)(F)F)c1` the “growth inhibition (GI)” value [1] was “Active”.
In the case of `C[C@](N)(CS(=O)(=O)c1ccc(F)cc1)C(=O)Nc1ccc(C#N)c(C(F)(F)F)c1`, the “growth inhibition (GI)” value [1] is reported as “Active”.
For `C[C@@]1(CS(=O)(=O)c2ccc(F)cc2)NC(=S)N(c2ccc(C#N)c(C(F)(F)F)c2)C1=O`, the “growth inhibition (GI)” value [1] was “Active”.
With `C[C@@]1(CS(=O)(=O)c2ccc(F)cc2)NC(=O)N(c2ccc(C#N)c(C(F)(F)F)c2)C1=O` the “growth inhibition (GI)” value [1] was “Active”.
In the case of `C[C@](O)(CS(=O)(=O)c1ccc(F)cc1)C(=O)Nc1ccc(C#N)c(C(F)(F)F)c1` [(R)-BICALUTAMIDE], the “growth inhibition (GI)” value [3] is reported as “inactive”, the IG50 [11] is reported as <1.8 µM and the Activity [5] is reported as 2.1%. The “growth inhibition (GI)” value [1] was “Active”, the Activity [6] was 2.1% and the CC50 [8] was < 1.8 µM.
For `C[C@@]1(COc2ccc(C#N)cc2)NC(=O)N(c2ccc(C#N)c(C(F)(F)F)c2)C1=O`, the Activity [10] was “inactive” and the Activity [9] was “inactive”.
With `CC(C)(C)S(=O)(=O)N[C@](C)(CS(=O)(=O)c1ccc(F)cc1)C(=O)Nc1ccc(C#N)c(C(F)(F)F)c1` the “growth inhibition (GI)” value [3] was “Active” and the “growth inhibition (GI)” value [1] was “Active”.
